According to ChEMBL document CHEMBL4680339, “Synthesis and bioevaluation of N-(3,4,5-trimethoxyphenyl)-1H-pyrazolo[3,4-b]pyridin-3-amines as tubulin polymerization inhibitors with anti-angiogenic effects” (Bioorg Med Chem, 2021):
Each block holds one compound with its values, some of them ahead of it. Calls of active or inactive are those of the source. The rule behind the calls is not given here.

Legend:
WI-38 = assay: Cytotoxicity against human WI-38 cells assessed as reduction in cell growth incubated for 72 hrs by MTT assay; type: cell-based; details: WI-38, 72 h
Outline: (§1)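 Log-phase cells seeded at 5 × 10³/well and grown 24 h, then exposed to graded compound concentrations for 72 h. MTT (5 mg/mL) added for 4 h; formazan dissolved in DMSO and absorbance read at 490 nm. IC50 calculated from growth inhibition; means ± SD of triplicate experiments.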

HUVEC [1] = assay: Downregulation of MMP-9 protein expression in HUVEC at 0.05 to 1 uM incubated for 24 hrs by Western blot analysis; type: functional; details: Homo sapiens, dose 0.05-1 µM
Outline: (§2)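 HUVECs exposed to various compound concentrations for 24 h. MMP-9 and TIMP-1 measured by western blot: RIPA lysates, equal protein loads on 8–12% SDS-PAGE, nitrocellulose transfer, primary antibodies overnight at 4 °C, HRP secondary, ECL detection.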

MCF7 [2] = assay: Induction of cell cycle arrest in human MCF7 cells assessed as accumulation in G1 phase at 5 nM incubated for 24 hrs by PI staining based flow cytometry analysis (reference value: 63.70 %); type: functional
MCF7 [3] = assay: Disruption of microtubule organization in human MCF7 cells assessed as microtubules spindle shrinkage around the centre of the cell at 100 nM incubated for 6 hrs by immunofluorescence based laser scanning confocal microscopic analysis; type: functional
Outline: (§3)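 MCF-7 cells (3 × 10⁴) grown 24 h in confocal dishes, then treated 6 h with compound. Fixed in prewarmed 4% paraformaldehyde, permeabilized with 0.5% Triton X-100, blocked with 10% goat serum. Stained with mouse anti-tubulin (4 °C overnight), Alexa Fluor 488 secondary, and DAPI. Imaged by laser scanning confocal microscopy.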

MCF7 [4] = assay: Induction of cell cycle arrest in human MCF7 cells assessed as reduction in Cdc2 expression incubated for 24 hrs by Western blot analysis; type: functional, cell-based; details: dose 10-100 nM
Outline: (§4)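 MCF-7 cells treated 24 h with 0, 10, 50 or 100 nM compound and lysed in RIPA buffer. Equal protein loads separated by 8–12% SDS-PAGE, transferred to nitrocellulose and blocked with 5% milk. Probed overnight at 4 °C with primary antibodies to Cdc25c, Cdc2 and Cyclin B1, then HRP secondary, with ECL detection. Densitometry averaged from two independent experiments.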

A549 = assay: Antiproliferative activity against human A549 cells assessed as reduction in cell growth incubated for 72 hrs by MTT assay; type: functional, cell-based; details: A549, 72 h; outline: as §1
HUVEC [5] = assay: Antimigratory activity against human HUVEC assessed as cell migration rate at 0.1 uM incubated for 12 hrs by wound healing assay (reference value: 68.5 %); type: functional
MCF7 [6] = assay: Disruption of microtubule organization in human MCF7 cells assessed as breakage and abnormal spindle formation incubated for 6 hrs by immunofluorescence based laser scanning confocal microscopic analysis; type: functional, cell-based; details: dose 10-100 nM; outline: as §3
MCF7 [7] = assay: Induction of cell cycle arrest in human MCF7 cells assessed as reduction in CyclinB1 expression incubated for 24 hrs by Western blot analysis; type: functional, cell-based; details: dose 10-100 nM; outline: as §4
HUVEC [8] = assay: Antimigratory activity against human HUVEC assessed as cell migration rate at 0.5 uM incubated for 24 hrs by wound healing assay (reference value: 100 %); type: functional
HUVEC [9] = assay: Cytotoxicity against HUVEC cells assessed as reduction in cell growth incubated for 72 hrs by MTT assay; type: cell-based; details: Homo sapiens; outline: as §1
HUVEC [10] = assay: Antimigratory activity against human HUVEC assessed as cell migration rate at 1 uM incubated for 24 hrs by wound healing assay (reference value: 100 %); type: functional
Sus scrofa = organism: Sus scrofa; assay: (§5) Inhibition of pig brain tubulin polymerization by spectrophotometric method; type: tissue-based
Outline: (§6)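 Pig brain tubulin, purified by three assembly/disassembly cycles and phosphocellulose chromatography, mixed with compound at various concentrations. Buffer: PEM (100 mM PIPES, 1 mM MgCl₂, 1 mM EGTA) with 1 mM GTP and 5% glycerol. Polymerization followed at 37 °C by light scattering at 340 nm; plateau absorbance used for calculation.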

[11] = as §5; type: tissue-based, Sus scrofa; outline: as §6
HCT-116 = assay: Antiproliferative activity against human HCT-116 cells assessed as reduction in cell growth incubated for 72 hrs by MTT assay; type: functional, cell-based; details: HCT-116, 72 h; outline: as §1
MCF7 [12] = assay: Induction of cell cycle arrest in human MCF7 cells assessed as reduction in Cdc25c expression incubated for 24 hrs by Western blot analysis; type: functional, cell-based; details: dose 10-100 nM; outline: as §4
HUVEC [13] = assay: Antivascular activity against HUVEC assessed as reduction in tube formation at 1 microM incubated for 6 hrs by matrigel based inverted fluorescence microscopic analysis; type: functional; details: Homo sapiens
Outline: (§7)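 Matrigel polymerized 30 min at 37 °C. HUVECs in ECM medium with 20% FBS seeded at 5 × 10⁴/well with compound at 0, 0.1, 0.5 or 1 μM. After 6 h, tubule formation was photographed under an inverted microscope (×100).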

HUVEC [14] = assay: Antivascular activity against HUVEC assessed as disruption of vascular structure incubated for 6 hrs by matrigel based inverted fluorescence microscopic analysis; type: functional, cell-based; details: Homo sapiens, dose 0.1-1 µM
Outline: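 Capillary-like networks were formed by HUVECs on Matrigel over 6 h, then exposed to vehicle or compound (0.1, 0.5, 1 μM) in serum-free DMEM for 6 h and photographed. Remaining tubes were counted; disruption = [1 − (tubes treated/tubes vehicle)] × 100%.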

HUVEC [15] = assay: Antimigratory activity against human HUVEC assessed as cell migration rate at 0.5 uM incubated for 12 hrs by wound healing assay (reference value: 68.5 %); type: functional
MCF7 [16] = assay: Induction of cell cycle arrest in human MCF7 cells assessed as accumulation in G1 phase at 10 nM incubated for 24 hrs by PI staining based flow cytometry analysis (reference value: 63.70 %); type: functional
HeLa = assay: Antiproliferative activity against human HeLa cells assessed as reduction in cell growth incubated for 72 hrs by MTT assay; type: functional, cell-based; outline: as §1
HUVEC [17] = assay: Antimigratory activity against human HUVEC assessed as cell migration rate at 0.1 uM incubated for 24 hrs by wound healing assay (reference value: 100 %); type: functional
HUVEC [18] = assay: Upregulation of TIMP-1 protein expression in HUVEC at 0.05 to 1 uM incubated for 24 hrs by Western blot analysis; type: functional; details: Homo sapiens, dose 0.05-1 µM; outline: as §2
MCF7 [19] = assay: Induction of apoptosis in human MCF7 cells; type: functional, cell-based
MCF7 [20] = assay: Reduction in VEGF-A expression in human MCF7 cells at 50 to 100 nM incubated for 24 hrs by Western blot analysis; type: functional, cell-based; details: dose 50-100 nM
Outline: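 MCF-7 cells treated with compound at various concentrations for 24 h. VEGF-A protein assessed by western blot (RIPA lysis, SDS-PAGE, nitrocellulose transfer, ECL detection) with quantitative densitometry. Mean ± SD, three independent experiments.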

HepG2 = assay: Antiproliferative activity against human HepG2 cells assessed as reduction in cell growth incubated for 72 hrs by MTT assay; type: functional, cell-based; details: HepG2, 72 h; outline: as §1
MCF7 [21] = assay: Induction of cell cycle arrest in human MCF7 cells assessed as accumulation in G2/M phase at 10 nM incubated for 24 hrs by PI staining based flow cytometry analysis (reference value: 16.81 %); type: functional
MCF7 [22] = assay: Induction of cell cycle arrest in human MCF7 cells assessed as accumulation in S phase at 5 nM incubated for 24 hrs by PI staining based flow cytometry analysis (reference value: 19.50 %); type: functional
HUVEC [23] = assay: Antiinvasive activity against human HUVEC incubated for 24 hrs by crystal violet staining based inverted fluorescence microscopic transwell assay; type: functional, cell-based; details: dose 0.05-1 µM
Outline: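 Transwell inserts pre-coated with Matrigel (5 h, 37 °C). Cells in serum-free medium with 0, 0.05, 0.1, 0.5 or 1 μM compound were added to the upper well at 5 × 10⁵ cells/mL; the lower chamber held ECM with 10% FBS. After 24 h at 37 °C, invaded cells were methanol-fixed, stained with 0.1% crystal violet and counted in three random fields. Mean ± SD, three independent experiments.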

MCF7 [24] = assay: Antiproliferative activity against human MCF7 cells assessed as reduction in cell growth incubated for 72 hrs by MTT assay; type: functional, cell-based; details: MCF7, 72 h; outline: as §1
MCF7 [25] = assay: Induction of cell cycle arrest in human MCF7 cells assessed as accumulation in G2/M phase at 5 nM incubated for 24 hrs by PI staining based flow cytometry analysis (reference value: 16.81 %); type: functional
HUVEC [26] = assay: Antivascular activity against HUVEC assessed as reduction in tube formation incubated for 6 hrs by matrigel based inverted fluorescence microscopic analysis; type: functional, cell-based; details: Homo sapiens, dose 0.1-1 µM; outline: as §7
HUVEC [27] = assay: Antivascular activity against HUVEC assessed as reduction in tube formation at 0.1 microM incubated for 6 hrs by matrigel based inverted fluorescence microscopic analysis; type: functional, cell-based; details: Homo sapiens; outline: as §7
MCF7 [28] = assay: Disruption of microtubule organization in human MCF7 cells assessed as microtubules shrinkage around the nucleus at 10 nM incubated for 6 hrs by immunofluorescence based laser scanning confocal microscopic analysis; type: functional, cell-based; outline: as §3
MCF7 [29] = assay: Induction of cell cycle arrest in human MCF7 cells assessed as accumulation in S phase at 10 nM incubated for 24 hrs by PI staining based flow cytometry analysis (reference value: 19.50 %); type: functional
HUVEC [30] = assay: Antimigratory activity against human HUVEC assessed as cell migration rate at 1 uM incubated for 12 hrs by wound healing assay (reference value: 68.5 %); type: functional

IC50 (A549): 6 µM | IC50 [11]: 14 µM | IC50 (HCT-116): 0.26 µM | IC50 (HeLa): 0.21 µM | IC50 (HepG2): 4.79 µM | IC50 (MCF7 [24]): 0.067 µM
Compound: COc1ccc2c(N(C)c3cc(OC)c(OC)c(OC)c3)n[nH]c2n1
IC50 (WI-38): 23.4 µM | inhibition (HUVEC [1]): Active | Activity (MCF7 [2]): 26.47% | Activity (MCF7 [3]): Active | Activity (MCF7 [4]): Dose-dependent effect | Activity (HUVEC [5]): 12.4% | Activity (MCF7 [6]): Dose-dependent effect | Activity (MCF7 [7]): Dose-dependent effect | Activity (HUVEC [8]): 26.6% | IC50 (HUVEC [9]): 23.5 µM | Activity (HUVEC [10]): 22.4% | inhibition (Sus scrofa): Dose-dependent effect | Activity (MCF7 [12]): Dose-dependent effect | inhibition at 1 µM (HUVEC [13]): 100% | Activity (HUVEC [14]): Dose-dependent effect | Activity (HUVEC [15]): 11.3% | Activity (MCF7 [16]): 9.16% | Activity (HUVEC [17]): 26.4% | Activity (HUVEC [18]): Active | Activity (MCF7 [19]): inactive | inhibition (MCF7 [20]): Active | Activity (MCF7 [21]): 80.73% | Activity (MCF7 [22]): 10.02% | Activity (HUVEC [23]): Dose-dependent effect | Activity (MCF7 [25]): 63.5% | Activity (HUVEC [26]): Dose-dependent effect | Activity (HUVEC [27]): Active | Activity (MCF7 [28]): Active | Activity (MCF7 [29]): 10.11% | Activity (HUVEC [30]): 10.9%

IC50 (A549): > 50 µM | IC50 (HCT-116): > 50 µM | IC50 (HeLa): 6.28 µM | IC50 (HepG2): > 50 µM | IC50 (MCF7 [24]): 22.4 µM
Compound: COc1ccc2c(Nc3cc(OC)c(OC)c(OC)c3)nn(C3CCCC3)c2n1
IC50 (WI-38): 73.8 µM

IC50 (A549): > 50 µM | IC50 (HCT-116): > 50 µM | IC50 (HeLa): 6.07 µM | IC50 (HepG2): 6.24 µM | IC50 (MCF7 [24]): > 50 µM
Compound: COc1ccc2c(Nc3cc(OC)c(OC)c(OC)c3)nn(C)c2n1
IC50 (WI-38): 2.43 µM

IC50 (A549): > 50 µM | IC50 (HCT-116): > 50 µM | IC50 (HeLa): > 50 µM | IC50 (HepG2): > 50 µM | IC50 (MCF7 [24]): > 50 µM
Compound: COc1ccc2c(N(c3cc(OC)c(OC)c(OC)c3)C3CCCC3)nn(C3CCCC3)c2n1
IC50 (WI-38): 138 µM
